The record followed here is ChEMBL document CHEMBL1649498, “Pharmacological exploitation of an off-target antibacterial effect of the cyclooxygenase-2 inhibitor celecoxib against Francisella tularensis” (Antimicrob Agents Chemother, 2009).

Molecules are shown by their SMILES. Values after ≈ are worked out from the molar mass of the structure shown. Active and inactive are the calls of the source. The rule behind the calls is not given here.

In test [1] the test system is Francisella tularensis. Kind of test: Antibacterial activity against Francisella tularensis LVS infected in mouse RAW264.7 cells after 48 hrs by broth microdilution method. It is filed as functional. On the technique in general: Dilution methods test growth across graded concentrations, often in twofold steps.
In test [2] the test system is Francisella novicida. Description: Antibacterial activity against Francisella novicida infected in mouse RAW264.7 cells at 64 ug/ml after 24 hrs by broth microdilution method. It is filed as functional, cell-based. The conditions noted are these: Francisella tularensis subsp. novicida. In a few lines: (§1)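 F. novicida U112 grown overnight on chocolate agar, suspended in PBS and diluted to 5 × 10⁵ CFU/ml in TSB with 0.025% iron(III) pyrophosphate and 0.1% cysteine HCl. CLSI broth microdilution in triplicate, 1 to 64 μg/ml, 37°C for 24 h. MIC was the lowest concentration with no visible growth.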

The test system of test [3] is Francisella novicida. Kind of test: Antibacterial activity against Francisella novicida infected in mouse RAW264.7 cells after 24 hrs by broth microdilution method. It is filed as functional, Francisella tularensis subsp. novicida. The conditions noted are these: Francisella tularensis. In a few lines:
as §1

The subject of test [4] is Francisella tularensis. Kind of test: Antibacterial activity against Francisella tularensis SchuS4 infected in mouse RAW264.7 cells at 64 ug/ml after 24 hrs by broth microdilution method. It is filed as functional, cell-based.
The next test deals with RAW264.7. Description: Cytotoxicity against mouse RAW264.7 cells after 8 hrs by MTT assay. It is filed as cell-based. Conditions: RAW264.7, 8 h. Put shortly: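 RAW 264.7 cells at 2.5 × 10⁴/well, at least 6 wells per group, left overnight. Treated in 5% FBS DMEM with agents in DMSO (0.1% final) for 8 h. Then 0.5 mg/ml MTT for 1 h at 37°C, dye dissolved in DMSO, A570 read. Viability taken as % of vehicle control; IC50 from the dose-response.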
For orientation: Tetrazolium dyes change colour on reduction, which living cells bring about.

Test [5] in a line: Selectivity index, ratio of IC50 for mouse RAW264.7 cells to MIC for Francisella novicida. It is filed as functional.
The subject of test [6] is Francisella tularensis. Description: Antibacterial activity against Francisella tularensis LVS infected in mouse RAW264.7 cells at 64 ug/ml after 48 hrs by broth microdilution method. It is filed as functional, cell-based.
In the next test the test system is Salmonella typhimurium. Description: Antibacterial activity against Salmonella enterica serovar Typhimurium ATCC 14028 infected in mouse RAW264.7 cells at 64 ug/ml after 24 to 48 hrs by broth microdilution method. It is filed as functional, organism-based. The conditions noted are these: Salmonella enterica subsp. enterica serovar Typhimurium.
For a further test, the system named is Escherichia coli. Description: Antibacterial activity against Escherichia coli ATCC 25922 infected in mouse RAW264.7 cells at 64 ug/ml after 24 to 48 hrs by broth microdilution method. It is filed as functional, organism-based.
The test system of test [7] is Francisella tularensis. Description: Antibacterial activity against Francisella tularensis SchuS4 infected in mouse RAW264.7 cells after 24 hrs by broth microdilution method. It is filed as functional. The conditions noted are these: SchuS4, 24 h.
Test [8] concerns Francisella novicida. Kind of test: Antibacterial activity against Francisella novicida infected in mouse RAW264.7 cells at 64 ug/ml after 24 hrs by broth microdilution method in presence of 10% human serum albumin. It is filed as functional, cell-based. Conditions: Francisella tularensis subsp. novicida.
Test [9] concerns Francisella novicida. Kind of test: Antibacterial activity against Francisella novicida infected in mouse RAW264.7 cells at 64 ug/ml after 24 hrs by broth microdilution method in presence of 50% human serum albumin. It is filed as functional, cell-based. Conditions: Francisella tularensis subsp. novicida.
Test [10] deals with Francisella novicida. Kind of test: Antibacterial activity against Francisella novicida infected in mouse RAW264.7 cells at 64 ug/ml after 24 hrs by broth microdilution method in presence of 80% human serum albumin. It is filed as functional, cell-based. Conditions: Francisella tularensis subsp. novicida.
Test [11] deals with Francisella novicida. Kind of test: Antibacterial activity against Francisella novicida infected in mouse RAW264.7 cells at 64 ug/ml after 24 hrs by broth microdilution method in presence of 80% fetal bovine serum. Conditions: Francisella tularensis subsp. novicida. It is filed as functional, cell-based. In a few lines: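 Broth contained 0, 10, 50 or 80% human AB serum (not albumin) or FBS to probe protein binding. NE means no effect at 64 μg/ml.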

Test [12] relates to Francisella tularensis. Description: Antibacterial activity against Francisella tularensis SchuS4 infected in human THP1 cells at 4 ug/ml after 24 hrs by broth microdilution method. It is filed as functional, cell-based. Conditions: THP-1.

With `Nc1ccc(-n2nc(C(F)(F)F)cc2-c2ccc(-c3cc(Cl)c(Cl)cc3Cl)cc2)cc1`, the MIC with Francisella tularensis [1] worked out at 4 µg/mL (≈ 8.29 µM). Moreover, the outcome in the test on Francisella novicida [2] was inactive.

As for `Nc1ccc(-n2nc(C(F)(F)F)cc2-c2cccc3ccccc23)cc1`, the MIC in the test on Francisella novicida [3] came to 16 µg/mL (≈ 45.3 µM); against Francisella tularensis [1], 8 µg/mL (≈ 22.6 µM).

With `Nc1ccc(-n2nc(C(F)(F)F)cc2-c2ccc(-c3ccc(Br)cc3)cc2)cc1`, the MIC in the test on Francisella novicida [3] and with Francisella tularensis [1] was 4 µg/mL (≈ 8.73 µM) in each case. The outcome in the test on Francisella tularensis [4] was Active. This compound also showed a half-inhibitory concentration (IC50) in the test on RAW264.7 of 46 µg/mL (≈ 100 µM). The Ratio in test [5] amounted to 11.5.

With `CCCCc1ccc(-c2cc(C(F)(F)F)nn2-c2ccc(C(N)=O)cc2)cc1`, the results for the MIC in the test on Francisella novicida [3] and against Francisella tularensis [1] were 16 µg/mL (≈ 41.3 µM) and 8 µg/mL (≈ 20.7 µM), respectively.

On to `CS(=O)(=O)c1ccc(-n2nc(C(F)(F)F)cc2-c2ccc(F)cc2)cc1`, for which the result with Francisella novicida [2] and with Francisella tularensis [6] was inactive.

As to `CS(=O)(=O)c1ccc(C2=C(c3ccccc3)C(=O)OC2)cc1` [ROFECOXIB], the result with Salmonella typhimurium, in the test on Escherichia coli, in the test with Francisella novicida [2], in the test with Francisella tularensis [6] and with Francisella tularensis [4] was inactive.

Take `NC(=O)c1ccc(-n2nc(C(F)(F)F)cc2-c2ccc(-c3ccc(C(F)(F)F)cc3)cc2)cc1`: the outcome with Francisella novicida [2] and in the test on Francisella tularensis [6] was inactive.

Consider `NS(=O)(=O)c1ccc(-n2nc(C(F)(F)F)cc2-c2ccc(-c3ccc(Cl)cc3)cc2)cc1`, for which the MIC in the test with Francisella novicida [3] and in the test with Francisella tularensis [1] was 4 µg/mL (≈ 8.37 µM) throughout. In addition, in the test on RAW264.7, the half-inhibitory concentration (IC50) amounted to 4.8 µg/mL (≈ 10 µM). In addition, the Ratio in [5] was determined as 1.2.

As to `CC(C)(C)c1ccc(-c2ccc(-c3cc(C(F)(F)F)nn3-c3ccc(C(N)=O)cc3)cc2)cc1`, the result in the test on Francisella novicida [2] and with Francisella tularensis [6] was inactive.

For `NC(=O)c1ccc(-n2nc(C(F)(F)F)cc2-c2ccc(-c3ccccc3)cc2)cc1`, the minimum inhibitory concentration (MIC) in the test on Francisella novicida [3] turned out to be 16 µg/mL (≈ 39.3 µM); against Francisella tularensis [1], 8 µg/mL (≈ 19.6 µM).

For `Cc1ccc(-c2ccc(-c3cc(C(F)(F)F)nn3-c3ccc(C(N)=O)cc3)cc2)cc1`, the MIC against Francisella novicida [3] and in the test with Francisella tularensis [1] was 8 µg/mL (≈ 19 µM) each time.

For `Cc1ccc(-c2cc(C(F)(F)F)nn2-c2ccc(S(N)(=O)=O)cc2)cc1` [CELECOXIB], the minimum inhibitory concentration (MIC) in the test with Francisella novicida [3] amounted to 32 µg/mL (≈ 83.9 µM); in the test on Francisella tularensis [1], 16 µg/mL (≈ 42 µM); with Francisella tularensis [7] it was 16 µg/mL (≈ 42 µM). In addition, the result with Salmonella typhimurium, in the test on Escherichia coli, in the test with Francisella novicida [8], with Francisella novicida [9], in the test with Francisella novicida [10] and with Francisella novicida [11] was inactive. The result with Francisella tularensis [12] was inactive. Further, in the test with RAW264.7, the concentration for half-maximal inhibition (IC50) is 17 µg/mL (≈ 44.6 µM). Besides, in [5], the Ratio is 0.5.

On to `NC(=O)c1ccc(-n2nc(C(F)(F)F)cc2-c2ccc(-c3ccc(Cl)cc3)cc2)cc1`, for which the figures for the minimum inhibitory concentration (MIC) in the test with Francisella novicida [3] and with Francisella tularensis [1] were 4 µg/mL (≈ 9.05 µM) and 2 µg/mL (≈ 4.53 µM), respectively. Besides, 9 µg/mL (≈ 20.4 µM) corresponded to half-maximal inhibition in the test with RAW264.7 (IC50). In addition, the Ratio in test [5] is given as 2.3.

Consider `CCCCc1ccc(-c2ccc(-c3cc(C(F)(F)F)nn3-c3ccc(C(N)=O)cc3)cc2)cc1`, for which the outcome in the test on Francisella novicida [2] and in the test on Francisella tularensis [6] was inactive.

Consider `Cc1ccc(-c2ccc(-c3cc(C(F)(F)F)nn3-c3ccc(S(C)(=O)=O)cc3)cc2)cc1`, for which the outcome in the test with Francisella novicida [2] and with Francisella tularensis [6] was inactive.

Turning to `NC(=O)c1ccc(-n2nc(C(F)(F)F)cc2-c2c3ccccc3cc3ccccc23)cc1`, the MIC against Francisella novicida [3] and in the test with Francisella tularensis [1] was 16 µg/mL (≈ 37.1 µM) each time.

As to `COc1ccc2cc(-c3cc(C(F)(F)F)nn3-c3ccc(N)cc3)ccc2c1`, the MIC against Francisella novicida [3] and against Francisella tularensis [1] was 16 µg/mL (≈ 41.7 µM) throughout.

In the case of `NS(=O)(=O)c1ccc(-n2nc(C(F)(F)F)cc2-c2ccc(-c3cc(Cl)c(Cl)cc3Cl)cc2)cc1`, the MIC against Francisella novicida [3] turned out to be 2 µg/mL (≈ 3.66 µM); with Francisella tularensis [1], 1 µg/mL (≈ 1.83 µM). For the same compound, the IC50 with RAW264.7 came out at 2.4 µg/mL (≈ 4.39 µM). The Ratio in test [5] is listed as 1.2.

Consider `FC(F)(F)c1cc(-c2ccc3ccc4ccccc4c3c2)n(-c2ccccc2)n1`, for which the outcome in the test with Francisella novicida [2] and in the test with Francisella tularensis [6] was inactive.

As to `NS(=O)(=O)c1ccc(-n2nc(C(F)(F)F)cc2-c2cccc3ccccc23)cc1`, the minimum inhibitory concentration (MIC) stood at 16 µg/mL (≈ 38.3 µM) in the test with Francisella novicida [3] and 8 µg/mL (≈ 19.2 µM) in the test on Francisella tularensis [1].

With `Nc1ccc(-n2nc(C(F)(F)F)cc2-c2ccc(-c3ccccc3)cc2)cc1`, the MIC against Francisella novicida [3] and against Francisella tularensis [1] was 4 µg/mL (≈ 10.5 µM) throughout. In the test on RAW264.7, the concentration for half-maximal inhibition (IC50) is 15 µg/mL (≈ 39.5 µM). For the same compound, the Ratio in [5] is 3.8.

For `Cc1cc(C)cc(-c2ccc(-c3cc(C(F)(F)F)nn3-c3ccc(C(N)=O)cc3)cc2)c1`, the result in the test with Francisella novicida [2] and with Francisella tularensis [6] was inactive.

For `NC(=O)c1ccc(-n2nc(C(F)(F)F)cc2-c2ccc(-c3cc(Cl)cc(Cl)c3)cc2)cc1`, the MIC came out at 16 µg/mL (≈ 33.6 µM) against Francisella novicida [3] and 4 µg/mL (≈ 8.4 µM) against Francisella tularensis [1].

A word on the MIC: it is the least concentration at which growth counts as inhibited. Usually IC50 stands for the concentration that inhibits the measured activity by half. A low value points to inhibition by little substance.
